Data: ChEMBL document CHEMBL1154033, “Synthesis and enzymatic evaluation of novel partially fluorinated thiol dual ACE/NEP inhibitors” (Bioorg Med Chem Lett, 2009)

Columns and labels:
[1] = biological target: Angiotensin-converting enzyme (Homo sapiens, UniProt P12821); assay: Inhibition of human recombinant ACE by fluorimetry
Neprilysin = biological target: T1, Neprilysin (Sus scrofa, UniProt P19621); assay: Inhibition of pig kidney NEP by fluorimetry
T1 sequence (P19621 whole entry): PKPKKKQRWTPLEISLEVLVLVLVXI
Outline: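 Fluorescence was read at λex 340 nm and λem 530 nm. IC50 was derived from inhibition curves, and the assay was validated with a reference inhibitor IC50.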

[2] = biological target: T2, Endothelin-converting enzyme 1 (Homo sapiens, UniProt P42892); assay: Inhibition of human recombinant ECE1 by fluorimetry
T2 sequence (P42892 whole entry): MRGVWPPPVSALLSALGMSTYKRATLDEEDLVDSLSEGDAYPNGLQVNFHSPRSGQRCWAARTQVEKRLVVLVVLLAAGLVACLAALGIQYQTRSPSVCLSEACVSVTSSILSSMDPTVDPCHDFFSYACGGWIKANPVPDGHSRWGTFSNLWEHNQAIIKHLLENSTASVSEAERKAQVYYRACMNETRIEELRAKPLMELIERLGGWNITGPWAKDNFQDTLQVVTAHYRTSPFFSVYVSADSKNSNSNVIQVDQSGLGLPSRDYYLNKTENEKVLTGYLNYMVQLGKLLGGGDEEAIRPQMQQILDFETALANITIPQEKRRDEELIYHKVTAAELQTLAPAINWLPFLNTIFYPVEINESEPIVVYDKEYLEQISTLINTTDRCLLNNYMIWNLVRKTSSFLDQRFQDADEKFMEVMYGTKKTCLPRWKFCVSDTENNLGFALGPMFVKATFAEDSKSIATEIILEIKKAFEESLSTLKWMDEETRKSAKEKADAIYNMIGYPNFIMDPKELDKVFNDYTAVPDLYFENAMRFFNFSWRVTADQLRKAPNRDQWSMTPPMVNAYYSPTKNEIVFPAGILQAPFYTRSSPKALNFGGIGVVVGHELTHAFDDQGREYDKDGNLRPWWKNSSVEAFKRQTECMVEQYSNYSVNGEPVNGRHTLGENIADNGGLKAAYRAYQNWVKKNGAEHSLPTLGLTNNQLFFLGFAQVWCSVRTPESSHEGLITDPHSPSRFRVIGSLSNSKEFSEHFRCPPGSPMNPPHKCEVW

Angiotensin-converting enzyme, sequence (P12821 whole entry): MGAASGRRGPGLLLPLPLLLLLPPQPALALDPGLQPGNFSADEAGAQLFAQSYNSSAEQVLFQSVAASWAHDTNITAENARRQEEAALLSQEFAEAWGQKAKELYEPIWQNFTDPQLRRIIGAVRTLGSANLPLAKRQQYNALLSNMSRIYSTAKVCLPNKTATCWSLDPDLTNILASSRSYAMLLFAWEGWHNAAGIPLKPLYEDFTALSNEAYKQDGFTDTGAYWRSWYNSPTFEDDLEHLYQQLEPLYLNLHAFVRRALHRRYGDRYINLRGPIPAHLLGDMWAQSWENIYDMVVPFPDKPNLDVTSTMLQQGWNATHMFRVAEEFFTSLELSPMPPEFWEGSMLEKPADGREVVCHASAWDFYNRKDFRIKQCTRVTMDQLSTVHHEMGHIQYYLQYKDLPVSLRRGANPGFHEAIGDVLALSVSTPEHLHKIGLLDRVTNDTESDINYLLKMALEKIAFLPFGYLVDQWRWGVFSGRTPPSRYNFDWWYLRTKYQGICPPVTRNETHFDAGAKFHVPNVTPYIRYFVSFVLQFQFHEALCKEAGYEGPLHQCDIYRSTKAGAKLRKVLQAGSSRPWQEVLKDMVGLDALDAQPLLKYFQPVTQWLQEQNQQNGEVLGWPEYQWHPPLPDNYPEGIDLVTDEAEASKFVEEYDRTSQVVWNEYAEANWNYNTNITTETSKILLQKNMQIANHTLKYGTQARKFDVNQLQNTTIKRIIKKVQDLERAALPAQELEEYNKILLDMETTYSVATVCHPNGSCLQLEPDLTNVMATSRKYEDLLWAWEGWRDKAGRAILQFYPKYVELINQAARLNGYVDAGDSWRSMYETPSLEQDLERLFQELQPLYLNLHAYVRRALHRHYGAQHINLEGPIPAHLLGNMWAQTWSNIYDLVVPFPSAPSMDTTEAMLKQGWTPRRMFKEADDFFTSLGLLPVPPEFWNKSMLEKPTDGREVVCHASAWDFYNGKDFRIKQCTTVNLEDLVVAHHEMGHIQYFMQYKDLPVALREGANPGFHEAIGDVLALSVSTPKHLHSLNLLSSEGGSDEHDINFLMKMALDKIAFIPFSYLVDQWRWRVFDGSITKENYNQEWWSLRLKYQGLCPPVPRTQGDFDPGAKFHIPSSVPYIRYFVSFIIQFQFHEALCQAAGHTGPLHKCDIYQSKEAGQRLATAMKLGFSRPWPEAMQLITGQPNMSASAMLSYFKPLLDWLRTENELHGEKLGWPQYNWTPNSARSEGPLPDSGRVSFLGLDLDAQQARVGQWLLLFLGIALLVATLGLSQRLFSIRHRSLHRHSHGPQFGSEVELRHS

Structure (SMILES) | IC50 [1] [nM] | IC50 (Neprilysin) [nM] | IC50 [2] [nM]
CC(C)CC(S)CC(=O)NC(Cc1ccccc1)C(=O)O (stereo not drawn) | > 10000 | 41 | > 10000
CC(C)CC(S)CC(=O)NC(Cc1ccccc1)C(=O)NC(Cc1ccc(O)cc1)C(=O)O (stereo not drawn) | – | 50 | –
O=C(CC(S)C(F)(F)F)NC(Cc1ccccc1)C(=O)NC(Cc1ccc(O)cc1)C(=O)O (stereo not drawn) | 280 | 430 | > 10000
O=C(O)CNC(=O)C(CS)Cc1ccccc1 (stereo not drawn) [THIORPHAN] | – | 6.2 | –

Next, values leading:

IC50 [1] [nM] | IC50 (Neprilysin) [nM] | IC50 [2] [nM] | Structure (SMILES)
160 | 80 | > 10000 | O=C(CC(S)C(F)(F)F)NC(Cc1ccc(O)cc1)C(=O)O (stereo not drawn)
300 | 230 | > 10000 | O=C(CC(S)C(F)(F)F)NC(Cc1ccc(F)cc1)C(=O)O (stereo not drawn)
400 | 580 | > 10000 | O=C(CC(S)C(F)(F)F)NC(Cc1c[nH]c2ccccc12)C(=O)O (stereo not drawn)
1010 | 1150 | 2420 | O=C(CC(S)C(F)(F)C(F)(F)F)NC(Cc1ccccc1)C(=O)O (stereo not drawn)
830 | 300 | > 10000 | O=C(CC(S)C(F)(F)F)NC(Cc1ccccc1)C(=O)O (stereo not drawn)
